Converted amounts (≈) assume the structure as drawn.
Experiments:
[1] = target: Signal peptidase I (Escherichia coli K-12) (UniProt P00803); experiment: (§1) Inhibition of full length Escherichia coli His6-tagged LepB expressed in Escherichia coli C43(DE3) assessed as residual activity at 500 uM using dabcyl-VEVGGTATAGAFSRPGLE-(EDANS) as substrate preincubated for 10 mins followed by substrate addition measured for 2 hrs by FRET assay relative to control
Procedure, shortened: (§2)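 Enzyme came from the membrane fraction, extracted with 1% reduced Triton X-100 and purified by metal-chelation chromatography in 0.5% detergent. FRET pair was dabcyl acceptor and EDANS donor. EcLepB (final about 50 nM) was pre-incubated with compound 10 min at 22 °C. Reaction was then run with 8 µM substrate, following the linear fluorescence increase at 22 °C for 2 h.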

[2] = system: Pseudomonas aeruginosa; experiment: Antibacterial activity against wild type Pseudomonas aeruginosa PAO1 after 16 to 20 hrs by broth microdilution assay; type: functional
Procedure, shortened: (§3)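 MIC by broth microdilution in cation-adjusted Mueller-Hinton II medium, following EUCAST and CLSI guidelines; panel of Gram-negative strains plus S. aureus ATCC 29213.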

[3] = target: Signal peptidase I (Escherichia coli K-12) (UniProt P00803); experiment: as §1, with “7.8125” for “500”; procedure, shortened: as §2
[4] = target: Signal peptidase I (Escherichia coli K-12) (UniProt P00803); experiment: as §1, with “1000” for “500”; procedure, shortened: as §2
[5] = system: Pseudomonas aeruginosa; experiment: Antibacterial activity against wild type Pseudomonas aeruginosa PAO750 harboring efflux defective mutant after 16 to 20 hrs by broth microdilution assay; type: functional
Procedure, shortened: (§4)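 Broth microdilution MIC in cation-adjusted Mueller-Hinton II medium, following EUCAST and CLSI guidelines; tested on a panel of Gram-negative strains plus S. aureus ATCC 29213 (wild-type).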

[6] = system: Escherichia coli; experiment: Antibacterial activity against Escherichia coli D22 harboring lpxC mutant after 16 to 20 hrs by broth microdilution assay; type: functional; procedure, shortened: as §4
[7] = system: Acinetobacter baumannii; experiment: Antibacterial activity against wild type Acinetobacter baumannii ATCC 19606 after 16 to 20 hrs by broth microdilution assay; type: functional; procedure, shortened: as §3
[8] = target: Signal peptidase I (Escherichia coli K-12) (UniProt P00803); experiment: as §1, with “1.953125” for “500”; procedure, shortened: as §2
[9] = target: Signal peptidase I (Escherichia coli K-12) (UniProt P00803); experiment: as §1, with “15.625” for “500”; procedure, shortened: as §2
[10] = system: Klebsiella pneumoniae; experiment: Antibacterial activity against wild type Klebsiella pneumoniae […] after 16 to 20 hrs by broth microdilution assay; type: functional; procedure, shortened: as §3
[11] = target: Signal peptidase I (Escherichia coli K-12) (UniProt P00803); experiment: Inhibition of full length Escherichia coli His6-tagged LepB expressed in Escherichia coli C43(DE3) at 100 uM using dabcyl-VEVGGTATAGAFSRPGLE-(EDANS) as substrate preincubated for 10 mins followed by substrate addition measured for 2 hrs by FRET assay relative to control; procedure, shortened: as §2
[12] = target: Signal peptidase I (Escherichia coli K-12) (UniProt P00803); experiment: as §1, with “0.1220703” for “500”; procedure, shortened: as §2
[13] = system: Staphylococcus aureus; experiment: Antibacterial activity against wild type Staphylococcus aureus ATCC 29213 after 16 to 20 hrs by broth microdilution assay; type: functional; procedure, shortened: as §3
[14] = target: Signal peptidase I (Escherichia coli K-12) (UniProt P00803); experiment: Inhibition of full length Escherichia coli His6-tagged LepB expressed in Escherichia coli C43(DE3) assessed as residual activity at 250 uM using dabcyl-VEVGGTATAGAFSRPGLE-(EDANS) as substrate preincubated for 10 mins followed by substrate addition measured for 2 hrs by FRET assay relative to control; procedure, shortened: as §2
[15] = target: Signal peptidase I (Escherichia coli K-12) (UniProt P00803); experiment: as §1, with “0.241406” for “500”; procedure, shortened: as §2
[16] = target: Signal peptidase I (Escherichia coli K-12) (UniProt P00803); experiment: as §1, with “3.90625” for “500”; procedure, shortened: as §2
[17] = system: Escherichia coli; experiment: Antibacterial activity against wild type Escherichia coli ATCC 25922 after 16 to 20 hrs by broth microdilution assay; type: functional; procedure, shortened: as §3
[18] = target: T1, Signal peptidase I (Escherichia coli K-12, UniProt P00803); experiment: Inhibition of full length Escherichia coli His6-tagged LepB expressed in Escherichia coli C43(DE3) using dabcyl-VEVGGTATAGAFSRPGLE-(EDANS) as substrate preincubated for 10 mins followed by substrate addition measured for 2 hrs by FRET assay
T1 sequence (P00803 whole entry): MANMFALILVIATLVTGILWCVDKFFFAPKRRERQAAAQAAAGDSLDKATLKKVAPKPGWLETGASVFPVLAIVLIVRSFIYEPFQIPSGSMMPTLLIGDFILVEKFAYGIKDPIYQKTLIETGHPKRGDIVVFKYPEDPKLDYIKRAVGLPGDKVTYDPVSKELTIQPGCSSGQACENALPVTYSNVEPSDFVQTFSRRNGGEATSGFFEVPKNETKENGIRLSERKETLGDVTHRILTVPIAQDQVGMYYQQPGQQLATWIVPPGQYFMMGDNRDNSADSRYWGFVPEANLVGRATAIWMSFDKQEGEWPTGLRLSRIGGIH
Procedure, shortened: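 Enzyme extracted from the membrane fraction with 1% reduced Triton X-100 and purified by metal-chelation chromatography in 0.5% detergent. Enzyme (final ~50 nM) was pre-incubated with compound for 10 min at 22 °C. The linear rise in EDANS donor fluorescence (dabcyl acceptor) was then followed at 22 °C for 2 h. IC50 came from non-linear regression of sigmoidal rate-versus-concentration curves.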

[19] = target: Signal peptidase I (Escherichia coli K-12) (UniProt P00803); experiment: as §1, with “62.5” for “500”; procedure, shortened: as §2
[20] = target: Signal peptidase I (Escherichia coli K-12) (UniProt P00803); experiment: Inhibition of full length Escherichia coli His6-tagged LepB expressed in Escherichia coli C43(DE3) assessed as residual activity at 125 uM using dabcyl-VEVGGTATAGAFSRPGLE-(EDANS) as substrate preincubated for 10 mins followed by substrate addition measured for 2 hrs by FRET assay relative to control; procedure, shortened: as §2
[21] = target: T1, Signal peptidase I; experiment: Inhibition of full length Escherichia coli His6-tagged LepB expressed in Escherichia coli C43(DE3) using dabcyl-VEVGGTATAGAFSRPGLE-(EDANS) as substrate preincubated for 10 mins followed by substrate addition measured after […] by FRET assay
[22] = target: Signal peptidase I (Escherichia coli K-12) (UniProt P00803); experiment: as §1, with “0.9765625” for “500”; procedure, shortened: as §2
[23] = system: Escherichia coli; experiment: Antibacterial activity against Escherichia coli CH3130 harboring tolC deletion mutant after 16 to 20 hrs by broth microdilution assay; type: functional; procedure, shortened: as §4
[24] = target: Signal peptidase I (Escherichia coli K-12) (UniProt P00803); experiment: as §1, with “0.4882812” for “500”; procedure, shortened: as §2
[25] = target: Signal peptidase I (Escherichia coli K-12) (UniProt P00803); experiment: as §1, with “31.25” for “500”; procedure, shortened: as §2

Signal peptidase I (Escherichia coli K-12), sequence (P00803 whole entry): as above

CCCCCCCCCC(=O)N1CCC[C@H]1C(=O)N[C@H](C(=O)N[C@@H](C)C(=O)N[C@@H](CC(N)=O)C(=O)N[C@@H](C)C=O)[C@H](C)O
Activity [1]: -4.44% | MIC [2]: > 128 µg/mL | Activity [3]: 20.9% | Activity [4]: -5.5% | MIC [5]: 128 µg/mL (≈ 210 µM) | MIC [6]: > 128 µg/mL | MIC [7]: > 128 µg/mL | Activity [8]: 43.6% | Activity [9]: 13% | MIC [10]: > 128 µg/mL | inhibition [11]: 100% | Activity [12]: 77.4% | MIC [13]: > 128 µg/mL | Activity [14]: -6.1% | Activity [15]: 72.6% | Activity [16]: 34.7% | MIC [17]: > 128 µg/mL | IC50 [18]: 1200 nM | Activity [19]: -0.871% | Activity [20]: -3.34% | IC50 [21]: 6.5 µM | Activity [22]: 48.7% | MIC [23]: > 128 µg/mL | Activity [24]: 64.5% | Activity [25]: 6.54%

Reference: ChEMBL document CHEMBL3877308, “Design, synthesis and in vitro biological evaluation of oligopeptides targeting E. coli type I signal peptidase (LepB)” (Bioorg Med Chem, 2017)
